Here are results for eight molecules from ChEMBL document CHEMBL1127471, “Tricyclic analogues of acyclovir and ganciclovir. Influence of substituents in the heterocyclic moiety on the antiviral activity” (1994).

≈ marks a conversion by molar mass, not a printed value.

Type in all cases: functional
Assay [1] relates to Human alphaherpesvirus 1. The experiment in a line: The minimum inhibitory concentration was measured on E6SM cells against TK+/TK-Herpes simplex virus type 1 (VMW1837 strain). A digest of the protocol: (§1)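 Antiviral endpoint was the concentration reducing virus-induced cytopathicity by 50% in […] cell cultures. Values are means of two to six independent determinations.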
For a further assay, the system named is Vaccinia virus. The experiment in a line: The minimum inhibitory concentration was measured on E6SM cells against Vaccinia virus. The conditions noted are these: Orthopoxvirus vaccinia. The essentials: as §1
The test system of another assay is Cytomegalovirus. As to the kind of experiment: The minimum inhibitory concentration was measured on HEL cells against Cytomegalovirus virus (Davis strain). The following applies: Human betaherpesvirus 5. The essentials: (§2)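 Antiviral endpoint was the concentration reducing virus plaque formation by 50% in HEL cell cultures. Values are means of two to six independent determinations.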

In assay [2] the test system is Human alphaherpesvirus 1. As to the kind of experiment: The minimum inhibitory concentration was measured on E6SM cells against Herpes simplex virus type 1 (F strain). A digest of the protocol: as §1
The next assay deals with E6SM. The experiment in a line: The minimum inhibitory concentration was measured on E6SM cells for morphological alteration. The conditions noted are these: Homo sapiens. A digest of the protocol: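 In uninfected E6SM cells, the value is the concentration giving a microscopically detectable change in normal cell morphology. Values are means of two to six independent determinations.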

Assay [3] has as its system Human alphaherpesvirus 3. The experiment in a line: The minimum inhibitory concentration was measured on HEL cells against TK-Varicella zoster virus (YS-R strain). The following applies: Human alphaherpesvirus 3, ys-r. The essentials: as §2
The subject of assay [4] is HEL. The experiment in a line: The […] was measured on HEL cells in cell growth. The conditions noted are these: Homo sapiens.
Assay [5] in a line: The minimum inhibitory concentration was measured on E6SM cells against Herpes simplex virus type 1 (McIntyre strain). The following applies: Human alphaherpesvirus 1. The essentials: as §1
The subject of assay [6] is Human alphaherpesvirus 3. As to the kind of experiment: The minimum inhibitory concentration was measured on HEL cells against TK-Varicella zoster virus (07/1 strain). The essentials:
as §2

Assay [7] concerns Human alphaherpesvirus 1. The experiment in a line: The minimum inhibitory concentration was measured on E6SM cells against TK-Herpes simplex virus type 1 (B2006 strain). The essentials: as §1
Another assay has as its system Human betaherpesvirus 5. The experiment in a line: The minimum inhibitory concentration was measured on HEL cells against Cytomegalovirus virus (AD-169 strain). The essentials: as §2
Assay [8] relates to Human alphaherpesvirus 3. As to the kind of experiment: The minimum inhibitory concentration was measured on HEL cells against Varicella zoster virus (OKA strain). The conditions noted are these: Human alphaherpesvirus 3, oka. The essentials: as §2
The subject of assay [9] is Human alphaherpesvirus 3. As to the kind of experiment: The minimum inhibitory concentration was measured on HEL cells against Varicella zoster virus (YS strain). The essentials: as §2
Assay [10] can be described thus: The minimum inhibitory concentration was measured against Herpes simplex virus type 1 (KOS strain) on E6SM cells. The conditions noted are these: Human alphaherpesvirus 1. The essentials:
as §1

The test system of assay [11] is HEL. The experiment in a line: The minimum inhibitory concentration was measured on HEL cells against Cytomegalovirus virus (AD-169 strain); (<400>100). The conditions noted are these: Homo sapiens. The essentials:
as §2

The test system of assay [12] is HEL. The experiment in a line: The minimum inhibitory concentration was measured on HEL cells against Cytomegalovirus virus (Davis strain); (<400>100). The conditions noted are these: Homo sapiens. The essentials: as §2
Assay [13] concerns HEL. As to the kind of experiment: The minimum inhibitory concentration was measured on HEL cells against TK-Varicella zoster virus (YS-R strain); (<400>100). The following applies: Homo sapiens. A digest of the protocol:
as §2

As to `OCC(CO)OCN1CNc2c1nc1nc(-c3ccc(-c4ccccc4)cc3)cn1c2O`, the MIC with Human alphaherpesvirus 1 [1] was 2.7 µg/mL (≈ 6.23 µM); in the assay with Vaccinia virus it was over 70 µg/mL; against Cytomegalovirus, over 50 µg/mL; against Human alphaherpesvirus 1 [2], 0.01 µg/mL (≈ 0.0231 µM); in the assay on E6SM it was over 85 µg/mL; in the assay with Human alphaherpesvirus 3 [3], 20 µg/mL (≈ 46.1 µM). Also, the MIC against HEL [4] was over 200 µg/mL; in [5] it was 0.001 µg/mL (≈ 0.00231 µM); against Human alphaherpesvirus 3 [6], 25 µg/mL (≈ 57.7 µM); against Human alphaherpesvirus 1 [7], over 60 µg/mL; in the assay on Human betaherpesvirus 5, over 50 µg/mL; in the assay on Human alphaherpesvirus 3 [8] it was 10 µg/mL (≈ 23.1 µM). Moreover, the MIC is over 50 µg/mL in the assay on Human alphaherpesvirus 3 [9] and 0.02 µg/mL (≈ 0.0461 µM) in assay [10].

Consider `OCCOCN1CNc2c1nc1nc(-c3ccc(-c4ccccc4)cc3)cn1c2O`, for which the MIC with Human alphaherpesvirus 1 [1] was over 55 µg/mL; against Vaccinia virus, over 70 µg/mL; against Human alphaherpesvirus 1 [2], 2 µg/mL (≈ 4.96 µM); in the assay with E6SM, at least 70 µg/mL; with HEL [4], over 200 µg/mL; against HEL [11], over 100 µg/mL. Also, the MIC in assay [5] is 0.7 µg/mL (≈ 1.74 µM); against HEL [12], over 100 µg/mL; in the assay on Human alphaherpesvirus 3 [6], 100 µg/mL (≈ 248 µM); with HEL [13], over 100 µg/mL; against Human alphaherpesvirus 3 [8], 65 µg/mL (≈ 161 µM); against Human alphaherpesvirus 3 [9] it was 40 µg/mL (≈ 99.1 µM). The same molecule came in with an MIC in [10] of 1.3 µg/mL (≈ 3.22 µM).

In the case of `Cc1cn2c(O)c3c(nc2n1)N(COCCO)CN3`, the MIC with Human alphaherpesvirus 1 [1] is 40 µg/mL (≈ 151 µM); with Vaccinia virus, over 190 µg/mL; with Cytomegalovirus, over 50 µg/mL; in the assay with Human alphaherpesvirus 1 [2], 0.58 µg/mL (≈ 2.19 µM); with E6SM it was over 190 µg/mL; in the assay with Human alphaherpesvirus 3 [3], 70 µg/mL (≈ 264 µM). The MIC against HEL [4] is over 200 µg/mL; in assay [5], 1 µg/mL (≈ 3.77 µM); with Human alphaherpesvirus 3 [6], over 50 µg/mL; with Human alphaherpesvirus 1 [7] it was 127 µg/mL (≈ 479 µM); in the assay with Human betaherpesvirus 5, over 50 µg/mL; in the assay on Human alphaherpesvirus 3 [8] it was 4.6 µg/mL (≈ 17.3 µM). Further, the MIC against Human alphaherpesvirus 3 [9] stood at 9.4 µg/mL (≈ 35.4 µM); in assay [10] it was 0.8 µg/mL (≈ 3.02 µM).

For the molecule `Nc1nc2c(ncn2COCCO)c(=O)[nH]1` [ACYCLOVIR], the MIC in the assay with Human alphaherpesvirus 1 [1] is 5 µg/mL (≈ 22.2 µM); against Vaccinia virus, over 180 µg/mL; against Human alphaherpesvirus 1 [2], 0.004 µg/mL (≈ 0.0178 µM); in the assay on E6SM it was 350 µg/mL (≈ 1550 µM); in the assay with Human alphaherpesvirus 3 [3], 4.7 µg/mL (≈ 20.9 µM); against HEL [4], over 200 µg/mL. Also, the MIC in [5] came to 0.07 µg/mL (≈ 0.311 µM); in the assay with Human alphaherpesvirus 3 [6], 13.7 µg/mL (≈ 60.8 µM); in the assay on Human alphaherpesvirus 1 [7] it was 70 µg/mL (≈ 311 µM); against Human betaherpesvirus 5 it was 13.2 µg/mL (≈ 58.6 µM); in the assay on Human alphaherpesvirus 3 [8], 0.18 µg/mL (≈ 0.799 µM); against Human alphaherpesvirus 3 [9] it was 0.38 µg/mL (≈ 1.69 µM). In addition, the MIC in assay [10] came to 0.02 µg/mL (≈ 0.0888 µM).

In the case of `O=c1[nH]c(=O)n([C@H]2C[C@H](O)[C@@H](CO)O2)cc1/C=C/Br` [BRIVUDINE], the MIC with Human alphaherpesvirus 1 [1] was 52 µg/mL (≈ 156 µM); with Vaccinia virus, 0.22 µg/mL (≈ 0.66 µM); with Cytomegalovirus it was over 20 µg/mL; in the assay with Human alphaherpesvirus 1 [2], 0.005 µg/mL (≈ 0.015 µM); with E6SM, over 350 µg/mL; in the assay with Human alphaherpesvirus 3 [3], 20 µg/mL (≈ 60 µM). Besides, the MIC against HEL [4] is 60 µg/mL (≈ 180 µM); in assay [5] it was 0.006 µg/mL (≈ 0.018 µM); against Human alphaherpesvirus 3 [6], 17.5 µg/mL (≈ 52.5 µM); in the assay on Human alphaherpesvirus 1 [7], 15 µg/mL (≈ 45 µM); against Human betaherpesvirus 5, over 20 µg/mL; against Human alphaherpesvirus 3 [8], 0.005 µg/mL (≈ 0.015 µM). Also, the MIC (in the assay on Human alphaherpesvirus 3 [9]; in assay [10]) was 0.003 µg/mL (≈ 0.00901 µM) each time.

In the case of `Nc1nc2c(ncn2COC(CO)CO)c(=O)[nH]1` [GANCICLOVIR], the MIC was 0.08 µg/mL (≈ 0.313 µM) against Human alphaherpesvirus 1 [1]; over 80 µg/mL in the assay on Vaccinia virus; 0.9 µg/mL (≈ 3.53 µM) against Cytomegalovirus; 0.004 µg/mL (≈ 0.0157 µM) against Human alphaherpesvirus 1 [2]; over 270 µg/mL with E6SM; 1.4 µg/mL (≈ 5.49 µM) in the assay on Human alphaherpesvirus 3 [3]. Besides, the MIC against HEL [4] was over 200 µg/mL; in [5] it was 0.004 µg/mL (≈ 0.0157 µM); in the assay on Human alphaherpesvirus 3 [6], 1.5 µg/mL (≈ 5.88 µM); in the assay with Human alphaherpesvirus 1 [7], 4.5 µg/mL (≈ 17.6 µM); with Human betaherpesvirus 5 it was 1.5 µg/mL (≈ 5.88 µM); in the assay on Human alphaherpesvirus 3 [8] it was 0.5 µg/mL (≈ 1.96 µM). Further, the MIC in the assay with Human alphaherpesvirus 3 [9] came out at 1.4 µg/mL (≈ 5.49 µM); in assay [10], 0.003 µg/mL (≈ 0.0118 µM).

With `O=c1[nH]c(=O)n([C@H]2C[C@H](O)[C@@H](CO)O2)cc1I` [IDOXURIDINE], the MIC with Human alphaherpesvirus 1 [1] was 20 µg/mL (≈ 56.5 µM); with Vaccinia virus it was over 20 µg/mL; against Human alphaherpesvirus 1 [2], 7 µg/mL (≈ 19.8 µM); in the assay with E6SM, at least 400 µg/mL; in assay [5], 4 µg/mL (≈ 11.3 µM); in [10] it was 20 µg/mL (≈ 56.5 µM).

As for `NC(=O)c1ncn([C@@H]2O[C@H](CO)[C@@H](O)[C@H]2O)n1` [RIBAVIRIN], the MIC in the assay on Human alphaherpesvirus 1 [1] amounted to 115 µg/mL (≈ 471 µM); in the assay with Vaccinia virus it was 28 µg/mL (≈ 115 µM); against Human alphaherpesvirus 1 [2] it was 23 µg/mL (≈ 94.2 µM); in the assay with E6SM it was 400 µg/mL (≈ 1640 µM); in [5], 16 µg/mL (≈ 65.5 µM); with Human alphaherpesvirus 1 [7], 53 µg/mL (≈ 217 µM). In addition, in assay [10], the MIC came out at 46 µg/mL (≈ 188 µM).
